# Measurements taken from ChEMBL document CHEMBL4406821, “Novel dual inhibitors targeting CDK4 and VEGFR2 synergistically suppressed cancer progression and angiogenesis” (Eur J Med Chem, 2019).
# Active and inactive are the calls of the source. The rule behind the calls is not given here.
# How the values were obtained:
# [1] = target: Cytoplasmic tyrosine-protein kinase BMX (Homo sapiens) (UniProt P51813); assay: Inhibition of recombinant full length human BMX at 1 uM using poly(Glu, Tyr) 4:1 as substrate incubated for 40 mins in presence of [gamma-33P]-ATP by scintillation counting method relative to control
# Chain of Cytoplasmic tyrosine-protein kinase BMX (Homo sapiens) (P51813 whole entry): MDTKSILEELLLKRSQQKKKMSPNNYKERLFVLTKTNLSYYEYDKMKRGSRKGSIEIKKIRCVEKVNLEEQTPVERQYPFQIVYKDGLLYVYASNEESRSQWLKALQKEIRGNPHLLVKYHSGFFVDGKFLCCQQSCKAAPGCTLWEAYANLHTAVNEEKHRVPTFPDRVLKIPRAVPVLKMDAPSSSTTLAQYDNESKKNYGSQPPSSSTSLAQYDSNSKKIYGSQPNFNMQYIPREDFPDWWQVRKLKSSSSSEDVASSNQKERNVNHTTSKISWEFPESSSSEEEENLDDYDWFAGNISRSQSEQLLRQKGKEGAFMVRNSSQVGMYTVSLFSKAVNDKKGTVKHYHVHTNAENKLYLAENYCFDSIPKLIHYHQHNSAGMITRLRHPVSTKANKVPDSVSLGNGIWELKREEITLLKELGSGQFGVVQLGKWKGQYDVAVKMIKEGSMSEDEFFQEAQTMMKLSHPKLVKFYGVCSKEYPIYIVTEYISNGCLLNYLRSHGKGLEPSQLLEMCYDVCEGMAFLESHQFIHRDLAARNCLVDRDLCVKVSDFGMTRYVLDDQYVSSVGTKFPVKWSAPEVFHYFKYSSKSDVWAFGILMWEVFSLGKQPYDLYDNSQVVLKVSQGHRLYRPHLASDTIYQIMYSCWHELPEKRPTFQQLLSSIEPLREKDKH
# Procedure, shortened: (§1)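 Kinase panel profiling at 1 μM performed by Eurofins KinaseProfiler; percent inhibition reported as mean of two independent experiments.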
# [2] = VRT (0 to t) in Sprague-Dawley rat at 10 mg/kg, po by HPLC-MS analysis; assay type: ADME, organism-based; conditions: in vivo
# [3] = test system: MDA-MB-231; assay: Induction of apoptosis in human MDA-MB-231 cells assessed as increase in early apoptotic cells at 20 to 40 nM incubated for 48 hrs by annexin V FITC and propidium iodide staining based flow cytometry; assay type: functional, cell-based
# Procedure, shortened: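 Cells were treated for 48 h, stained with FITC Annexin V and PI, and analyzed by flow cytometry to count early and late apoptotic cells.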
# [4] = target: Serine/threonine-protein kinase SIK3 (Homo sapiens) (UniProt Q9Y2K2); assay: Inhibition of recombinant human SIK3 (1 to 307 residues) at 1 uM using KKKVSRSGLYRSPSMPENLNRPR as substrate incubated for 40 mins in presence of [gamma-33P]-ATP by scintillation counting method relative to control
# [5] = test system: SiHa; assay: Antiproliferative activity against human SiHa cells assessed as reduction in cell viability at 40 to 80 nM incubated for 48 hrs by EdU staining based laser scanning confocal microscopy; assay type: functional
# Procedure, shortened: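 Cells, 5×10^4, were seeded in 24-well plates and treated for 48 h. They were then labeled using an EdU Apollo 488 imaging kit with Hoechst 33342 nuclear stain and imaged by laser scanning confocal microscopy. Percent EdU-positive cells = EdU-positive/Hoechst-stained × 100%.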
# [6] = target: Ribosomal protein S6 kinase alpha-5 (Homo sapiens) (UniProt O75582); assay: Inhibition of recombinant human MSK1 (2 to end residues) at 1 uM using GRPRTSSFAEGKK as substrate incubated for 40 mins in presence of [gamma-33P]-ATP by scintillation counting method relative to control
# [7] = target: Serine/threonine-protein kinase Nek1 (Homo sapiens) (UniProt Q96PY6); assay: Inhibition of recombinant human NEK1 (1 to 505 residues) at 1 uM using RLGRDKYKTLRQIRQ as substrate incubated for 40 mins in presence of [gamma-33P]-ATP by scintillation counting method relative to control
# Chain of Serine/threonine-protein kinase Nek1 (Homo sapiens) (Q96PY6 whole entry, the tested form may be a part): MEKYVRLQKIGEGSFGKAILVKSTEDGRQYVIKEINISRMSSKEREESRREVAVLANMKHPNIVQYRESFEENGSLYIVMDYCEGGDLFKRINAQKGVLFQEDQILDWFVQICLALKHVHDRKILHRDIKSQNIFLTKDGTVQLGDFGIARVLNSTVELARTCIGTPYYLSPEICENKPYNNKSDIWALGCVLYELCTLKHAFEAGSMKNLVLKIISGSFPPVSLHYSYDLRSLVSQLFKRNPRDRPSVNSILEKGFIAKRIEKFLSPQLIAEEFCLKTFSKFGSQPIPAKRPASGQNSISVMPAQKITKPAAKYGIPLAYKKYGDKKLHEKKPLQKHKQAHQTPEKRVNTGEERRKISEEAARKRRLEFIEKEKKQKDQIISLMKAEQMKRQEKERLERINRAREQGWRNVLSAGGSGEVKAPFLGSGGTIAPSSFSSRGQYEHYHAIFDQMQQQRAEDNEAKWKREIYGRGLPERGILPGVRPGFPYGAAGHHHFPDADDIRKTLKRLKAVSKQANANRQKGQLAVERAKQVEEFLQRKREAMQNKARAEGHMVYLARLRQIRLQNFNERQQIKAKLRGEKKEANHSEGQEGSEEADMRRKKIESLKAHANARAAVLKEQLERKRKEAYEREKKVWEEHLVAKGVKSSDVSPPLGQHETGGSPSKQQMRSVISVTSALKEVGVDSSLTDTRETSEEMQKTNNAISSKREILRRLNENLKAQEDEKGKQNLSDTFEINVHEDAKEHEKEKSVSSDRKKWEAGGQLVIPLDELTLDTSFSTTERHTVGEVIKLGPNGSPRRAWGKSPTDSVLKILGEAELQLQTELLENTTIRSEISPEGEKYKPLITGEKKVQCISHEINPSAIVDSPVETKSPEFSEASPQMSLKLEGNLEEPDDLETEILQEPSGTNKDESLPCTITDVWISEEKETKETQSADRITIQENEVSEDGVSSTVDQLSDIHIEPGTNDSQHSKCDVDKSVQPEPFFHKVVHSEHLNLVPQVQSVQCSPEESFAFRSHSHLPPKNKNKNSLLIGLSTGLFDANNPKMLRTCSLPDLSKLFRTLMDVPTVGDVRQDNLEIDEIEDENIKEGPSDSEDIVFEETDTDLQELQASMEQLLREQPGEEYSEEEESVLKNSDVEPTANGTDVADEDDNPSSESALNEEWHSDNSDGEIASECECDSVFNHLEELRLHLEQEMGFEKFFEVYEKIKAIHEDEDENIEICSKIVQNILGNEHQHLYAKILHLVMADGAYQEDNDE
# [8] = test system: Angiopoietin-1 receptor (Homo sapiens), Q02763 [Y897S]; assay: Inhibition of recombinant human TIE2 Y897S mutant (771 to end residues) at 1 uM using EFPIYDFLPAKKK as substrate incubated for 40 mins in presence of [gamma-33P]-ATP by scintillation counting method relative to control
# Chain of Angiopoietin-1 receptor (Homo sapiens), Q02763 [Y897S] (Q02763 whole entry Y897S): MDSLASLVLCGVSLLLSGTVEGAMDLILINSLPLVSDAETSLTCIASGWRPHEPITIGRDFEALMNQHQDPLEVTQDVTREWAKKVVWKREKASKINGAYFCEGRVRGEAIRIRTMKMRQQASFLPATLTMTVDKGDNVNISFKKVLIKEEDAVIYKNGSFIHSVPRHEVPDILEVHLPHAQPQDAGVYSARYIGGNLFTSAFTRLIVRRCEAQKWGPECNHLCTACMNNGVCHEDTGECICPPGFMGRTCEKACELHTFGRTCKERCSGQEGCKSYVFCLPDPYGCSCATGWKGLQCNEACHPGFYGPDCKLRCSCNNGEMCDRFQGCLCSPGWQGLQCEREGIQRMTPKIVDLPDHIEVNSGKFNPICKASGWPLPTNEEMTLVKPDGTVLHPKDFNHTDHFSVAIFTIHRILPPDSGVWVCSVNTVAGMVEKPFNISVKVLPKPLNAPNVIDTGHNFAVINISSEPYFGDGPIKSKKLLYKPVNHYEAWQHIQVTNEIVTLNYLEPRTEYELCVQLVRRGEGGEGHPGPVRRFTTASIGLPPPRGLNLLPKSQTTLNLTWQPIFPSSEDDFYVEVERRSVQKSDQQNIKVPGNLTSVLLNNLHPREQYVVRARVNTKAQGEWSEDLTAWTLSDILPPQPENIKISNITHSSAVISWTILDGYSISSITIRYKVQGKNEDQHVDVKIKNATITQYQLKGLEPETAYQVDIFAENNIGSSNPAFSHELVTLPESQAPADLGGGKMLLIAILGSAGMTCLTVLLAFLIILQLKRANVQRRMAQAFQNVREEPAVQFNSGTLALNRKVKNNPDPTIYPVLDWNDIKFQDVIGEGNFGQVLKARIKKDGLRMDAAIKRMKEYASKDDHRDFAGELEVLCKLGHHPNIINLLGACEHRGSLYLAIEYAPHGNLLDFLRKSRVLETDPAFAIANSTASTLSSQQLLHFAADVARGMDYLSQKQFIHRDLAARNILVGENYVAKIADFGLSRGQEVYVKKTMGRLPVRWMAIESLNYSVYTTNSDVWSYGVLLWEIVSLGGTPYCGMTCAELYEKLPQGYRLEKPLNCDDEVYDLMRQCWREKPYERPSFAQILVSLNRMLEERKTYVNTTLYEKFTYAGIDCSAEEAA
# [9] = Half life in Sprague-Dawley rat at 10 mg/kg, iv by HPLC-MS analysis; assay type: ADME, organism-based; conditions: in vivo
# Procedure, shortened: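 Rats fitted with jugular vein catheters for serial blood sampling. Compound dissolved in saline with 5% (v/v) DMSO and given as a single 10 mg/kg dose iv or po after an overnight fast, n = 5 per group. Plasma isolated at once and measured by HPLC with tandem MS detection. Parameters derived by noncompartmental fitting.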
# [10] = target: Serine/threonine-protein kinase TBK1 (Homo sapiens) (UniProt Q9UHD2); assay: Inhibition of recombinant human full length TBK1 at 1 uM using KRRRALS(p)VASLPGL as substrate incubated for 40 mins in presence of [gamma-33P]-ATP by scintillation counting method relative to control
# Chain of Serine/threonine-protein kinase TBK1 (Homo sapiens) (Q9UHD2 whole entry, the tested form may be a part): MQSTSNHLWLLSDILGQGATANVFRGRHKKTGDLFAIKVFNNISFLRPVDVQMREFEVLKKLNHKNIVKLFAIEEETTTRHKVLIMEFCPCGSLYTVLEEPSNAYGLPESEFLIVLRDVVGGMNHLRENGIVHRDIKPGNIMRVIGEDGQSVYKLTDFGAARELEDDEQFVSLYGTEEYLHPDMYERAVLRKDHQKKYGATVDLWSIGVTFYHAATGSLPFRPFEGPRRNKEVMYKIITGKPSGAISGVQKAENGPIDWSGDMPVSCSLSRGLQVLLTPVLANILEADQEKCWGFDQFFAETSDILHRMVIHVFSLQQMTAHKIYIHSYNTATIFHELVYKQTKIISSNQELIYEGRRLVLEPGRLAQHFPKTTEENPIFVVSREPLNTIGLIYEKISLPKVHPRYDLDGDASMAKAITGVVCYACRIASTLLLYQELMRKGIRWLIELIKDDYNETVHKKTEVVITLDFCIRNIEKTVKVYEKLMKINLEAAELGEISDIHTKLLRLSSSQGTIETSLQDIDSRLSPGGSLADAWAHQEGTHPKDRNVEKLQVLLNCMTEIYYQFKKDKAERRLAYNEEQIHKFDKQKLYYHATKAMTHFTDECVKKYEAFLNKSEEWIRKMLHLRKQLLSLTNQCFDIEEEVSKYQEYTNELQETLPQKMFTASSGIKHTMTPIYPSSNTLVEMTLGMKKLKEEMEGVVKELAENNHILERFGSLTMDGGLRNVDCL
# [11] = target: Ribosomal protein S6 kinase beta-1 (Homo sapiens) (UniProt P23443); assay: Inhibition of recombinant human p70S6K (1 to 421 residues) at 1 uM using KKRNRTLTV as substrate incubated for 40 mins in presence of [gamma-33P]-ATP by scintillation counting method relative to control
# Chain of Ribosomal protein S6 kinase beta-1 (Homo sapiens) (P23443 whole entry, looked up, the tested form may be a part): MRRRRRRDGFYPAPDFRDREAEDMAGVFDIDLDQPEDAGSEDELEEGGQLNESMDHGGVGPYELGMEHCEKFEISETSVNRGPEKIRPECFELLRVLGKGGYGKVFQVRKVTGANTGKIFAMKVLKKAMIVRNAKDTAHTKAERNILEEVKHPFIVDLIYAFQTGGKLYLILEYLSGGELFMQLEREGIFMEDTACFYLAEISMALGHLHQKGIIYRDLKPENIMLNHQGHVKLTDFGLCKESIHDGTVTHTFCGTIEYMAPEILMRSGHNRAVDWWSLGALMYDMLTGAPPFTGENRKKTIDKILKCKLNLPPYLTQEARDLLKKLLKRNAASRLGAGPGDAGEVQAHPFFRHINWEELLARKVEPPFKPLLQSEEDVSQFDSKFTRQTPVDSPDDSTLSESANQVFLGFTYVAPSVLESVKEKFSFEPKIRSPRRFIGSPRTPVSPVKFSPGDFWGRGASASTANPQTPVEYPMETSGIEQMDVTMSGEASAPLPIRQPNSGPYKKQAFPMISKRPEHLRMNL
# [12] = Volume of distribution in Sprague-Dawley rat at 10 mg/kg, iv by HPLC-MS analysis; assay type: ADME, organism-based; conditions: in vivo
# [13] = test system: Saccharomyces cerevisiae; assay: Inhibition of recombinant fungi CK1 (2 to 298 residues) at 1 uM using KRRRALS(p)VAS as substrate incubated for 40 mins in presence of [gamma-33P]-ATP by scintillation counting method relative to control; procedure, shortened: as §1
# [14] = target: Serine/threonine-protein kinase haspin (Homo sapiens) (UniProt Q8TF76); assay: Inhibition of recombinant human Haspin (471 to end residues) at 1 uM using RARTLSFAEPG as substrate incubated for 40 mins in presence of [gamma-33P]-ATP by scintillation counting method relative to control
# [15] = target: STE20-like serine/threonine-protein kinase (Homo sapiens) (UniProt Q9H2G2); assay: Inhibition of recombinant human SLK (1 to 373 residues) at 1 uM using RLGRDKYKTLRQIRQ as substrate incubated for 40 mins in presence of [gamma-33P]-ATP by scintillation counting method relative to control
# [16] = test system: SiHa; assay: Antiangiogenic activity against human SiHa cells xenografted in orally dosed NOD/SCID BALB/c mouse assessed as reduction in CD31 expression measured after 21 days by hematoxylin and eosin staining based immunohistochemistry; assay type: functional, organism-based
# Procedure, shortened: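 Female NOD/SCID Balb/c mice, 6–8 weeks old, received 2×10^6 SiHa cells subcutaneously in the right flank. Once tumors reached 100 mm³, mice were randomized, 5 per group, and gavaged once daily for 21 days. Formalin-fixed, paraffin-embedded tumor sections were stained with Ki67 or CD31 antibody (1:100, 4 °C overnight), then biotin secondary and ABC-peroxidase/DAB, with hematoxylin counterstain.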
# [17] = test system: MDA-MB-231; assay: Induction of apoptosis in human MDA-MB-231 cells assessed as decrease in Bcl2 expression at 20 to 40 nM incubated for 48 hrs by Western blot analysis; assay type: functional, cell-based
# Procedure, shortened: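 Cells were treated for 48 h, washed three times with PBS, and lysed in RIPA buffer. Immunoblots used anti-Rb, anti-phospho-Rb, anti-Ki67 and anti-Bcl-2 (each 1:1000), with β-actin as loading control.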
# [18] = target: Casein kinase II subunit alpha (Homo sapiens) (UniProt P68400); assay: Inhibition of recombinant full length human CK2alpha1 at 1 uM using RRRDDDSDDD as substrate incubated for 40 mins in presence of [gamma-33P]-ATP by scintillation counting method relative to control; procedure, shortened: as §1
# [19] = target: LIM domain kinase 1 (Homo sapiens) (UniProt P53667); assay: Inhibition of recombinant human LIMK1 (285 to 638 residues) at 1 uM using cofilin as substrate incubated for 40 mins in presence of [gamma-33P]-ATP by scintillation counting method relative to control
# Chain of LIM domain kinase 1 (Homo sapiens) (P53667 whole entry, looked up, the tested form may be a part): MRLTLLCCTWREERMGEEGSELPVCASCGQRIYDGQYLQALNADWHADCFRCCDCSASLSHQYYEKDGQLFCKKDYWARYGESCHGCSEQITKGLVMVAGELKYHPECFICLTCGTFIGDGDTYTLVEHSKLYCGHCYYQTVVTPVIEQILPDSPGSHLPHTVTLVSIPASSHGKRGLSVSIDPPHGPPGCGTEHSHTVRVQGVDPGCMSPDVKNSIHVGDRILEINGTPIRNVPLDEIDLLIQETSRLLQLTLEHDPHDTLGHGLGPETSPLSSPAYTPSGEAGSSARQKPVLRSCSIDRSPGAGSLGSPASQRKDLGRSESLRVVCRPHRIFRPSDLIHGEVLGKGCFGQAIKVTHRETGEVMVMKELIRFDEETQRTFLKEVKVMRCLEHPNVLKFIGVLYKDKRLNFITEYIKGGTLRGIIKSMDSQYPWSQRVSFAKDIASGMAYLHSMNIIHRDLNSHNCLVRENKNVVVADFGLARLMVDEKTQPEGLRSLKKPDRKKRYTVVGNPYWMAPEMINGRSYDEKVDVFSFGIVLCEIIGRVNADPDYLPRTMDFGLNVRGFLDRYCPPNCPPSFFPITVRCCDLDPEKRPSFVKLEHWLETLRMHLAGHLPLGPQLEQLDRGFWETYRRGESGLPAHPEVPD
# [20] = test system: HeLa; assay: Inhibition of colony formation in human HeLa cells at 80 nM incubated for 5 days by crystal violet staining based light microscopy; assay type: functional, cell-based
# Procedure, shortened: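 4 × 10^3 cells per well were cultured with graded concentrations for 5 days. Cells were then fixed with 20% methanol, stained with 0.5% crystal violet and photographed by light microscopy.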
# [21] = test system: SiHa; assay: Induction of apoptosis in human SiHa cells assessed as decrease in Bcl2 expression at 40 nM incubated for 48 hrs by Western blot analysis; assay type: functional, cell-based
# Procedure, shortened: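 Cancer cells were exposed to graded concentrations for 48 h, washed three times in PBS and lysed in RIPA buffer. Immunoblots were probed with anti-Rb, anti-phospho-Rb, anti-Ki67 and anti-Bcl-2, each at 1:1000. β-actin served as loading control.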
structure (smiles),measurement,setting,value
Cc1ccc(NC(=O)C2(C(=O)Nc3ccc(Nc4ncc(F)c(-c5cc(F)c6nc(C)n(C(C)C)c6c5)n4)cc3)CC2)cc1,inhibition,[1],59%
same,VRT(t),[2],7 h
same,Activity,[3],Active
same,inhibition,[4],43%
same,inhibition,[5],Active
same,inhibition,[6],62%
same,inhibition,[7],72%
same,inhibition,[8],51%
same,half-life,[9],120 min
same,inhibition,[10],9%
same,inhibition,[11],63%
same,Vd,[12],2 L/kg
same,inhibition,[13],48%
same,inhibition,[14],22%
same,inhibition,[15],90%
same,inhibition,[16],Dose-dependent effect
same,Activity,[17],Active
same,inhibition,[18],36%
same,inhibition,[19],24%
COc1cc2nccc(Oc3ccc(NC(=O)C4(C(=O)Nc5ccc(F)cc5)CC4)cc3)c2cc1OC [CABOZANTINIB],inhibition,[20],Active
same,Activity,[21],Active
